Results on nine compounds are retold here after ChEMBL document CHEMBL3612040, “Discovery of Selective Small Molecule Inhibitors of Monoacylglycerol Acyltransferase 3” (J Med Chem, 2015).

Data set [1] is described as follows: Intrinsic clearance in human liver microsomes. The class given is ADME. Particulars: read-out: CLH. (Liver microsomes are a subcellular fraction often used to study metabolism.)
The nature of data set [2]: Lipophilicity, logD of the compound at pH 7.4. The class given is physicochemical. Particulars: buffer. In short, it runs like this:
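Shake-flask octanol:water partition at pH 7.4, with MS analysis of samples.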

The nature of data set [3]: Apparent permeability in RRCK cells. Type of data set: ADME, cell-based, Canis lupus familiaris, MDCKII-LE. As to conditions: dog, MDCK.
The next data set relates to Hepatocyte. The experiment in a line: Drug metabolism in human hepatocytes assessed as compound oxidation. Type of data set: ADME, cell-based.
For another data set, the target named is CYP2C9 (Homo sapiens, UniProt P11712). Description: Inhibition of CYP2C9 (unknown origin) at 3 uM. The class given is ADME.
The next data set has as its target Cytochrome P450 2C9 (Homo sapiens, UniProt P11712). Description: Drug metabolism in human hepatocytes assessed as CYP2C9-mediated compound oxidation. Type of data set: ADME, cell-based, Hepatocyte.
A further data set has as its target T1, CYP2C8 (Homo sapiens, UniProt P10632).
T1 sequence (P10632 whole entry): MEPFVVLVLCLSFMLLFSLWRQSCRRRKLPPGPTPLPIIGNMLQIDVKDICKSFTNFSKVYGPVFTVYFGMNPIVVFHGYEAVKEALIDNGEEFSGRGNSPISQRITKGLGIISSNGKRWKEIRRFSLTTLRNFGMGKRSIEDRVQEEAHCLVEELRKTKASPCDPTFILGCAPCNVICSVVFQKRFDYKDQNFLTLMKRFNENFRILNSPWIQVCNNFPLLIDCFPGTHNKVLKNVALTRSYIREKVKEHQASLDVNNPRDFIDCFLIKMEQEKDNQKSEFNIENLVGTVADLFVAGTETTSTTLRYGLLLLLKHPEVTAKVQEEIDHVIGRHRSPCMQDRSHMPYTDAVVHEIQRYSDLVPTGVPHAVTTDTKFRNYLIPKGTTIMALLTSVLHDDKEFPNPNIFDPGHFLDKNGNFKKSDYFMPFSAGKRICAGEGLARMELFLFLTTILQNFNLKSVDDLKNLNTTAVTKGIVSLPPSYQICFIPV
The experiment in a line: Inhibition of CYP2C8 (unknown origin) at 3 uM. The class given is ADME.

For data set [4], the target named is T2, Diacylglycerol O-acyltransferase 1 (Homo sapiens, UniProt O75907).
T2 sequence (O75907 whole entry): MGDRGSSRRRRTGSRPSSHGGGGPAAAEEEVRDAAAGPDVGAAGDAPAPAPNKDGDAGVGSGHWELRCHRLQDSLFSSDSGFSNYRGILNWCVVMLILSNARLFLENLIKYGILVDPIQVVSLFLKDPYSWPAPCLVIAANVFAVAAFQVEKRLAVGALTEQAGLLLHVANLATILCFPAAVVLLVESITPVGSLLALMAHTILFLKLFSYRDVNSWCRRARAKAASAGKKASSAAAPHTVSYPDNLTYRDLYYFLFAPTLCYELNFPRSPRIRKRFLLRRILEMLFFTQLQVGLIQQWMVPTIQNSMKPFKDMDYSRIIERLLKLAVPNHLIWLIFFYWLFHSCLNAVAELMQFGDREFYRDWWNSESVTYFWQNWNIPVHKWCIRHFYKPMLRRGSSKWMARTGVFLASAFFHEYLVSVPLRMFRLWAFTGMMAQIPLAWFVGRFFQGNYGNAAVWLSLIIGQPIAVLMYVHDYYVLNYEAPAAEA
Description: Inhibition of DGAT1 (unknown origin) assessed as effect on incorporation of [1-14C]decanoyl moiety into TG using [1-14C]decanoyl-CoA and 1,2-didecanoyl-sn-glycerol as substrates.

Data set [5] concerns the target T3, Diacylglycerol O-acyltransferase 2 (Homo sapiens, UniProt Q96PD7).
T3 sequence (Q96PD7 whole entry): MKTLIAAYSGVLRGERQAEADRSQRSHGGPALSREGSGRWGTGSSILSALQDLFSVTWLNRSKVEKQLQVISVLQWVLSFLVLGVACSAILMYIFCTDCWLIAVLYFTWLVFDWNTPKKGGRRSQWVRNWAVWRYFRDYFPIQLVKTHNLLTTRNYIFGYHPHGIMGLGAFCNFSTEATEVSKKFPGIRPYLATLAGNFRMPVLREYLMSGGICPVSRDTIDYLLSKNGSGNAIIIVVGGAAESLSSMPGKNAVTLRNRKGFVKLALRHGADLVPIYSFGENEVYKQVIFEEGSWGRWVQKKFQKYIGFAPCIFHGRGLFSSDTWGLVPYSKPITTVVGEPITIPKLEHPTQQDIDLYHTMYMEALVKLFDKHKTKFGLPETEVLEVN
The experiment in a line: Inhibition of DGAT2 (unknown origin) using [1-14C]decanoyl-CoA and didecanoyl-sn-glycerol substrates incubated for 40 mins. The method in brief: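 DGAT2 membrane fraction (0.01 mg/mL) in 100 mM Hepes-NaOH pH 7.4, 20 mM MgCl2, 200 nM MAFP. Compound first held 20 min with 0.04% fatty-acid-free BSA, then preincubated 120 min at RT with enzyme. Started with 30 µM [1-14C]decanoyl-CoA and 125 µM 1,2-didecanoyl-sn-glycerol; ran 40 min at RT, acid-stopped. Labelled TAG read by scintillation after phase partitioning.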

For orientation: logD means the decadic logarithm of the distribution of all forms, ionised or not, between an organic phase and buffer at a given pH. A low value points to lower lipophilicity. In general, Papp refers to the rate of passage across a membrane or cell layer, normalised by area and donor concentration. The term inhibition denotes the relative decrease from the control value, in per cent. The term IC50 denotes the concentration that inhibits the measured activity by half.

Bounds are passed on as bounds.

CYP2C9, sequence (P11712 whole entry): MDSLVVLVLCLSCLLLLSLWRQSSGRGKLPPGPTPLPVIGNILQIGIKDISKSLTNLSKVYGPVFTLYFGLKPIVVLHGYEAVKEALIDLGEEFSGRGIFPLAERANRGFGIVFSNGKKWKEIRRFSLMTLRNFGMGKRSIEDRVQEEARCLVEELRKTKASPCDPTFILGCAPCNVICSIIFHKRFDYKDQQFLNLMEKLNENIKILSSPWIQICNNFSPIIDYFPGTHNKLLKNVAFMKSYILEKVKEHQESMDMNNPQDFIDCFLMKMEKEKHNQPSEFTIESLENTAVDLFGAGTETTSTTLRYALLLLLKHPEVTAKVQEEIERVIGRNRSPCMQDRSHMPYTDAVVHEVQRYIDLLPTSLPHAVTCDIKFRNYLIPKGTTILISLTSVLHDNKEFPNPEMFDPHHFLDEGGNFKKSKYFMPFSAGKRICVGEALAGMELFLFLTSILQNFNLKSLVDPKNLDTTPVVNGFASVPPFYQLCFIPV
Cytochrome P450 2C9, sequence (P11712 whole entry): as above

With `COc1cccc(CC(=O)N2Cc3ccc(S(=O)(=O)Nc4cnn(C)n4)cc3C2)c1`, the microsomal CLint in data set [1] is below 8 µL/min/mg. The compound also showed a logD in [2] of 0.2. Also, the Papp in data set [3] came to 1 ×10⁻⁶ cm/s.
Turning to `COc1cccc(CC(=O)N2Cc3ccc(S(=O)(=O)Nc4cnn(C5CCOCC5)n4)cc3C2)c1`, in data set [1], the microsomal CLint is below 8 µL/min/mg. In data set [2], the logD was 0.9. The Stability entry in the data set on Hepatocyte is “Stable”. Besides, in [3], the apparent permeability (Papp) came out at 5 ×10⁻⁶ cm/s.
`COc1cccc(CC(=O)N2Cc3ccc(S(=O)(=O)Nc4cnn(-c5ccccc5)n4)cc3C2)c1`: the inhibition at 3 µM is 88% against CYP2C9 and 48% at CYP2C8. For the same compound, the Drug metabolism entry at Cytochrome P450 2C9 and in the data set on Hepatocyte was “metabolite_detected” each time. The microsomal CLint in data set [1] turned out to be 273 µL/min/mg. In addition, in data set [2], the logD was found to be 2.3. The Papp in data set [3] turned out to be 15 ×10⁻⁶ cm/s.
Regarding `COc1cccc(CC(=O)N2Cc3ccc(S(=O)(=O)Nc4cnn(C5COC5)n4)cc3C2)c1`, the microsomal CLint in data set [1] was below 8 µL/min/mg. For the same compound, the logD in data set [2] was found to be 0.2. The Papp in data set [3] stood at 3 ×10⁻⁶ cm/s.
Turning to `COc1cccc(CC(=O)N2Cc3ccc(S(=O)(=O)NCCc4cccc(F)c4)cc3C2)c1`, the inhibition at 3 µM at CYP2C9 stood at 35%; on CYP2C8, 29%. For the same compound, the microsomal CLint in [1] is above 320 µL/min/mg. For the same compound, the logD in data set [2] came to 3.6. Further, the IC50 is 31 µM in data set [4] and above 40 µM in [5]. Moreover, the apparent permeability (Papp) in [3] was determined as 8 ×10⁻⁶ cm/s.
Regarding `COc1cccc(CC(=O)N2Cc3ccc(S(=O)(=O)Nc4cnn(C(C)C)n4)cc3C2)c1`, in [1], the microsomal CLint was below 8 µL/min/mg. The logD in data set [2] is 1.4. Moreover, the Papp in data set [3] came to 25 ×10⁻⁶ cm/s.
The corresponding values for `COc1cccc(CC(=O)N2Cc3ccc(S(=O)(=O)N(C)CCc4cccc(F)c4)cc3C2)c1` are above 320 µL/min/mg, 3.9 and 4 ×10⁻⁶ cm/s.
As to `COc1cccc(CC(=O)N2Cc3ccc(S(=O)(=O)Nc4cnn(-c5ccc(F)cc5)n4)cc3C2)c1`, the inhibition at 3 µM at CYP2C9 stood at 95%; against CYP2C8, 62%. The microsomal CLint in [1] was 13 µL/min/mg. For the same compound, in data set [2], the logD stood at 2.5. Besides, in data set [3], the Papp amounted to 6 ×10⁻⁶ cm/s.
With `COc1cccc(CC(=O)N2Cc3ccc(S(=O)(=O)Nc4cnn(C5CC(F)(F)C5)n4)cc3C2)c1`, the microsomal CLint in data set [1] was below 8 µL/min/mg. In data set [2], the logD worked out at 1.5. For the same compound, in data set [3], the Papp came out at 7 ×10⁻⁶ cm/s.
